Reference: ChEMBL document CHEMBL1149189, “In vitro antimalarial activity of a series of cationic 2,2'-bipyridyl- and 1,10-phenanthrolineplatinum(II) benzoylthiourea complexes” (J Med Chem, 2004)
Where a name gives a salt, the structure may show the parent alone.

test system: Ferriprotoporphyrin IX; settings: not given

Compound | Log K
CCN(CC)CCN(CCN(CC)CC)C(=S)NC(=O)c1ccccc1 | 1.93
O=[N+]([O-])c1cc2cccnc2c2ncccc12 | 2.88
Clc1cc2cccnc2c2ncccc12 | 3.01
Cc1cnc2c(ccc3c(C)c(C)cnc32)c1C | 3.32
Cc1cc2cccnc2c2ncccc12 | 2.93
Cc1ccnc2c1ccc1cccnc12 | 3.22

test system: CHO; experiment: In vitro cytotoxicity against CHO cells was determined using MTT colorimetric assay; assay type: functional, cell-based; settings: Cricetulus griseus
Summary of the method: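 Chinese hamster ovary cells; MTT colorimetric read-out. Compounds dissolved as 2 mg/mL stocks in water, then diluted in medium as six serial 10-fold dilutions, final 100 µg/mL to 1 ng/mL. Emetine dihydrochloride as positive control. IC50 from nonlinear dose–response curve fitting; mean ± standard deviation of two independent experiments, each in triplicate.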

Compound | IC50
CC[C@H]1CN2CCc3cc(OC)c(OC)cc3[C@@H]2C[C@@H]1C[C@H]1NCCc2cc(OC)c(OC)cc21 [EMETINE HYDROCHLORIDE] | 139 nM

test system: Ferriprotoporphyrin IX; settings: not given; remark: another data set of the same source

Compound | Log K
Cc1ccnc(-c2cc(C)ccn2)c1 | No association
O=C(NC(=S)N(CCO)CCO)c1ccccc1 | No association
c1ccc(-c2ccccn2)nc1 | No association
